In ChEMBL document CHEMBL4311968, “New oxadiazoles with selective-COX-2 and EGFR dual inhibitory activity: Design, synthesis, cytotoxicity evaluation and in silico studies” (Eur J Med Chem, 2019) one finds IC50 data, which are given here for 25 compounds.

Assay [1] deals with T1, Prostaglandin G/H synthase 1 (Ovis aries, UniProt P05979).
T1 sequence (P05979 whole entry): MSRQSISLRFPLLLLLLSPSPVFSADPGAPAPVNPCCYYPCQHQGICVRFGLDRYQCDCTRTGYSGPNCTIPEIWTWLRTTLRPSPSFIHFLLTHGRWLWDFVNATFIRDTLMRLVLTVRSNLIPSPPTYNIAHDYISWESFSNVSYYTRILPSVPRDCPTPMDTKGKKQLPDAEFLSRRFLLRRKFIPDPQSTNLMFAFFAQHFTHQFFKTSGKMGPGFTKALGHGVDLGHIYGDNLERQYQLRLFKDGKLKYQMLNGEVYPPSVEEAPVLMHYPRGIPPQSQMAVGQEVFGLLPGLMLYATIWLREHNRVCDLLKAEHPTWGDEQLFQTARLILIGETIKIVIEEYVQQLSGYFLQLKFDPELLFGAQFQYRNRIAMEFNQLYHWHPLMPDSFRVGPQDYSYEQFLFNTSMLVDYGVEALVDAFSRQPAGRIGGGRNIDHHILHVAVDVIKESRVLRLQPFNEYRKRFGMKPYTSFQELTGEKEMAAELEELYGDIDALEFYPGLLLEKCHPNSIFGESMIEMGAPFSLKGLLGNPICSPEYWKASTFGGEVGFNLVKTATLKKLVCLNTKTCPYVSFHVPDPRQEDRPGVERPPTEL
As to the kind of experiment: Inhibition of ovine COX-1 by EIA method.

The subject of the next assay is UO-31. In words: Antiproliferative against human UO31 cells incubated for 24 hrs by MTT assay. Particulars: UO-31, 24 h. Format: functional, cell-based. The essentials: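 UO-31 cells from ATCC, grown in DMEM with 10% FBS, 10 ug/mL insulin and 1% penicillin-streptomycin. Seeded at 1.2–1.8 × 10,000 cells/well with test compound for 24 h. MTT read-out: crystals dissolved in acidified isopropanol, absorbance at 570 nm.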
For orientation: Tetrazolium assays rely on reduction of a dye to a coloured formazan, in cell work by metabolically active cells.

The target in assay [2] is Epidermal growth factor receptor (Homo sapiens, UniProt P00533). As to the kind of experiment: Inhibition of recombinant human GST-tagged EGFR catalytic domain (668 to 1210 residues) expressed in baculovirus expression system using TK-biotin peptide as substrate measured after 10 mins by HTRF assay. Background: Time-resolved FRET reads energy transfer from a long-lived donor to a nearby acceptor.
Epidermal growth factor receptor, sequence (P00533 whole entry, the tested form may be a part): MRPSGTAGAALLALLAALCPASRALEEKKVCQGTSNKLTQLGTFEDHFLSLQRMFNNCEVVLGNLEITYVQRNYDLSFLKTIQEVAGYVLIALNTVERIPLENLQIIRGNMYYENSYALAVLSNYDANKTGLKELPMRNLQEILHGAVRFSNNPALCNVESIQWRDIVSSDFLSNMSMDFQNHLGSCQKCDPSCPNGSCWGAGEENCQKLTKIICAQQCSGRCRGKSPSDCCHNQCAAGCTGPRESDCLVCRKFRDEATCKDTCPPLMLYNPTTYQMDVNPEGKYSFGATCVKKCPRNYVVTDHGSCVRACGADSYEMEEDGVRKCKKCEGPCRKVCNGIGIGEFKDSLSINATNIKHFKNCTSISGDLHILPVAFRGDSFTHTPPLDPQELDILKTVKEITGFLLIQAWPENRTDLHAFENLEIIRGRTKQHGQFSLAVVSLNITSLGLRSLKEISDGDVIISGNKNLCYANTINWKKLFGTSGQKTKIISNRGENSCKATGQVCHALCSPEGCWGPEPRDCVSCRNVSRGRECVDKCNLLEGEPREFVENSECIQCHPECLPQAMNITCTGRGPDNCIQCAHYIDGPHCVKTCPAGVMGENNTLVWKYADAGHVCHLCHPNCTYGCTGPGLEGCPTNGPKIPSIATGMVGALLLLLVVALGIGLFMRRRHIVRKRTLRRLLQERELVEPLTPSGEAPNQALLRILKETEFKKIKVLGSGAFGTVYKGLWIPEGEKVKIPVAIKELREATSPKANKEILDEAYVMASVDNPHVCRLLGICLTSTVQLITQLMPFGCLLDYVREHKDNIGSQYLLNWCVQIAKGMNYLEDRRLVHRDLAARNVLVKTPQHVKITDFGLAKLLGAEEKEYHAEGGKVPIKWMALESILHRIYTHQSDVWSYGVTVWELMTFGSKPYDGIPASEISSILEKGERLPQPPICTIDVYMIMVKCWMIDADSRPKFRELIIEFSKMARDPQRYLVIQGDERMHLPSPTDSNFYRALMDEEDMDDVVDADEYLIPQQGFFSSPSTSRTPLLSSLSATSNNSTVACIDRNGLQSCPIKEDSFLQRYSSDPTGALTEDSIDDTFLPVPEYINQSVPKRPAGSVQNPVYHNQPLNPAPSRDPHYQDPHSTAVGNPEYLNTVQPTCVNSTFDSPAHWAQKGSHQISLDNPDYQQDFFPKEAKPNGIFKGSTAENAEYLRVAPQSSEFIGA

As usually defined, the IC50 is the concentration that gives 50% inhibition. For `O=C(Nc1ccccc1)Nc1nnc(-c2ccccc2)o1`, the IC50 was determined as 6.87 µM in assay [1] and 0.0332 µM with UO-31. Consider `O=C(CSc1nnc(-c2ccncc2)o1)N/N=C/c1ccc(Cl)cc1`, for which 6.78 µM corresponded to half-maximal inhibition in assay [1] (IC50).

`O=C(CSc1nnc(-c2ccncc2)o1)N/N=C/c1ccc([N+](=O)[O-])cc1` gave a 50% inhibitory concentration (IC50) in assay [1] of 4.49 µM.

In assay [1], `CCO/C=N/c1nnc(-c2ccccc2)o1` had an IC50 of 14.2 µM. For `Brc1ccc(/C=N/Nc2nnc(-c3ccncc3)o2)cc1`, the half-maximal inhibitory concentration (IC50) in assay [1] stood at 5.71 µM.

The compound `O=[N+]([O-])c1ccc(/C=N/c2nnc(-c3ccc(Cl)cc3)o2)cc1` yielded an IC50 in assay [1] of 12 µM. `Clc1ccc(/C=N/Nc2nnc(-c3ccncc3)o2)cc1` gave an IC50 in assay [1] of 8.69 µM. As to `Clc1ccc(-c2nnc(CSc3nnc(-c4ccncc4)o3)o2)cc1`, 6.84 µM corresponded to half-maximal inhibition in assay [1] (IC50). As to `CCO/C=N/c1nnc(-c2ccc(Cl)cc2)o1`, the IC50 stood at 15.4 µM in assay [1] and 0.0527 µM with UO-31. `O=C(Nc1ccccc1)Nc1nnc(-c2ccc(Cl)cc2)o1`: in assay [1], the IC50 came out at 10.9 µM. The compound `N#CCC(=O)Nc1nnc(-c2ccc(Cl)cc2)o1` gave an IC50 in assay [1] of 13.7 µM. `Clc1ccc(/C=N/c2nnc(-c3ccc(Cl)cc3)o2)cc1`: the IC50 turned out to be 5.39 µM in assay [1] and 0.0296 µM in the assay with UO-31. In assay [1], `O=[N+]([O-])c1ccc(/C=N/c2nnc(-c3ccccc3)o2)cc1` registered an IC50 of 9.81 µM. On to `Brc1ccc(-c2nnc(CSc3nnc(-c4ccncc4)o3)o2)cc1`, for which the figures for the IC50 (in assay [1]; with UO-31) were 4.17 µM and 0.0835 µM, respectively. On to `CCO/C=N/c1nnc(-c2cccnc2)o1`, for which the IC50 in assay [1] is 12.7 µM; in the assay on UO-31, 0.31 µM.

For `O=C(Nc1ccccc1)Nc1nnc(-c2cccnc2)o1`, the IC50 was determined as 9.37 µM in assay [1] and 0.00576 µM with UO-31.

`Clc1ccc(-c2nnc(/N=C/c3ccccc3)o2)cc1`: it took 7.54 µM to reach half-maximal inhibition in assay [1] (IC50). Regarding `O=[N+]([O-])c1ccc(/C=N/Nc2nnc(-c3ccncc3)o2)cc1`, the IC50 in assay [1] came out at 9.87 µM; in the assay with UO-31 it was 0.0086 µM; in assay [2], 0.412 µM. For `Clc1ccc(/C=N/c2nnc(-c3cccnc3)o2)cc1`, in that order: 10.5 µM, 0.0136 µM and 1.13 µM.

For the compound `C(=N\Nc1nnc(-c2ccncc2)o1)/c1ccccc1`, in assay [1], inhibition was half-maximal at 10.6 µM (IC50). `Clc1ccc(/C=N/c2nnc(-c3ccccc3)o2)cc1` registered an IC50 in assay [1] of 11.4 µM. For the compound `O=[N+]([O-])c1ccc(/C=N/c2nnc(-c3cccnc3)o2)cc1`, in assay [1], the IC50 is 8.29 µM.

`Oc1ccc(-c2nnc(CSc3nnc(-c4ccncc4)o3)o2)cc1` gave an IC50 in assay [1] of 7.96 µM. Take `N#CCC(=O)Nc1nnc(-c2cccnc2)o1`: the midpoint of inhibition in assay [1], the IC50, lay at 13.1 µM. For `COc1cccc2c1C(=O)c1c(O)c3c(c(O)c1C2=O)C[C@@](O)(C(=O)CO)C[C@@H]3O[C@H]1C[C@H](N)[C@H](O)[C@H](C)O1` [DOXORUBICIN], in the assay with UO-31, the midpoint of inhibition, the IC50, lay at 0.00745 µM.
